Active and inactive are the calls of the source. The calls are words filed in the database; no cut-off is given here.
Tests used:
Leishmania mexicana [1] = assay: (§1) Antileishmanial activity against Leishmania mexicana MNYC/BZ/62/M379 amastigotes expressing red-shifted firefly luciferase from integrated ribosomal (28S) RNA locus infected in mouse J774.A1 cells assessed as parasite survival at 0.1 uM measured after 96 hrs by luminescence based analysis relative to control; assay type: functional; conditions: MNYC/BZ/62/M379, J774.A1
[2] = Cytotoxicity against mouse J774.A1 cells assessed as cell survival at 0.1 uM measured after 96 hrs by SYBR Green II dye based analysis relative to control; assay type: toxicity; conditions: read-out: Survival
Outline: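 Uninfected J774A.1 mouse macrophages were plated at 1 × 10⁴ cells/well in DMEM with 10% heat-inactivated FBS and left 3 h at 37 °C to reattach. Compounds were added from DMSO, and analogues were screened at 0.1 μM. After 96 h at 37 °C in 5% CO₂, medium was removed. SYBR Green II (1:1000 in 1% Triton/PBS) was added for 1 h in the dark at room temperature, and fluorescence was read at Ex 485/Em 535 as a DNA-content measure of viability.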

Leishmania mexicana [3] = assay: Antileishmanial activity against Leishmania mexicana MNYC/BZ/62/M379 amastigotes expressing red-shifted firefly luciferase from integrated ribosomal (28S) RNA locus infected in mouse J774.A1 cells assessed as reduction in parasite survival measured after 96 hrs by luminescence based analysis; assay type: functional, organism-based; conditions: MNYC/BZ/62/M379, J774.A1, 96 h
Outline: (§2)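 J774A.1 macrophages infected with stationary-phase luciferase-expressing promastigotes at 10:1 parasites:macrophage, overnight at 37 °C, 5% CO₂. Non-internalized parasites washed off and 1 × 10⁴ cells/well replated in MEM/10% HI-FBS. Compounds in DMSO added as serial 3-fold dilutions (typically 10 μM–1 nM) for 96 h. Luciferase luminescence read; EC50 from log-transformed sigmoidal variable-slope fit. Mean ± SD of ≥2 independent experiments.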

[4] = Cytotoxicity against mouse J774.A1 cells assessed as reduction in cell survival measured after 96 hrs by SYBR Green II dye based analysis; assay type: toxicity
Outline: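 Uninfected J774A.1 macrophages, 1 × 10⁴ cells/well in DMEM/10% HI-FBS, reattached 3 h, then exposed to compounds for 96 h. DNA content read after lysis with SYBR Green II (1:1000 in 1% Triton/PBS), 1 h dark at room temperature, fluorescence Ex 485/Em 535.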

[5] = Therapeutic index, ratio of EC50 for mouse J774.A1 cells to EC50 for antileishmanial activity against Leishmania mexicana MNYC/BZ/62/M379 amastigotes expressing red-shifted firefly luciferase from integrated ribosomal (28S) RNA locus infected in mouse J774.A1 cells; assay type: toxicity, cell-based; conditions: read-out: TI
Leishmania mexicana [6] = assay: as §1, with “assessed as inhibition of parasite growth” for “assessed as parasite survival”, “of parasite growth at 0.1” for “as parasite survival at 0.1”; assay type: functional; conditions: MNYC/BZ/62/M379, J774.A1, read-out: INH
[7] = Metabolic stability in pre-warmed pooled human liver microsomes assessed as half life at 1 uM measured upto 60 mins by LC-MS analysis; assay type: ADME, Microsome
Outline: (§3)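 Compound at 1 μM final with 0.5 mg/mL pooled human or mouse liver microsomes, 1.3 mM NADP and 3.3 mM MgCl₂ in 100 mM potassium phosphate, pH 7.4. Reaction started with 1 U/mL G6PD at 37 °C with shaking.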

[8] = Metabolic stability in pre-warmed pooled mouse liver microsomes assessed as half life at 1 uM measured upto 60 mins by LC-MS analysis; assay type: ADME, Microsome; outline: as §3
HepG2 = assay: Cytotoxicity against human HepG2 cells assessed as inhibition of cell growth incubated for 48 hrs by MTT assay; assay type: toxicity, cell-based
Outline: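 HepG2 cells, 2.5 × 10⁴/well in supplemented complete MEM, settled overnight at 37 °C, 5% CO₂. Compounds given as 11 duplicate 1.6-fold dilutions, 10 to 0.15 μg/mL, for 48 h. MTT added for 1 h in the dark at room temperature, formazan dissolved in acidified isopropanol, absorbance read. Triplicate runs; IC50 by sigmoidal variable-slope regression.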

Leishmania mexicana [9] = assay: Antileishmanial activity against Leishmania mexicana amastigotes expressing red-shifted firefly luciferase from integrated ribosomal (28S) RNA locus infected in female BALB/c mouse assessed as retardation of lesion progression by measuring reduction in footpad lesion at 40 mg/kg/day, po …; assay type: functional, organism-based; conditions: time 20-29 day
Leishmania mexicana [10] = assay: Antileishmanial activity against Leishmania mexicana amastigotes expressing red-shifted firefly luciferase from integrated ribosomal (28S) RNA locus infected in female BALB/c mouse assessed as retardation of lesion progression by measuring reduction in luminescence signal over infected footpad at …; assay type: functional, organism-based; conditions: dose 40.0 mg/kg/day, route po, time 20-29 day
Leishmania donovani = assay: Antileishmanial activity against Leishmania donovani amastigotes expressing red-shifted firefly luciferase from integrated ribosomal (28S) RNA locus infected in mouse J774.A1 cells assessed as reduction in parasite growth measured after 96 hrs by luminescence based analysis; assay type: functional, organism-based; conditions: J774.A1, 96 h; outline: as §2
[11] = Therapeutic index, ratio of IC50 for human HepG2 cells to EC50 for antileishmanial activity against Leishmania donovani amastigotes expressing red-shifted firefly luciferase from integrated ribosomal (28S) RNA locus infected in mouse J774.A1 cells; assay type: toxicity, cell-based; conditions: read-out: TI
Outline: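 TI computed as HepG2 IC50 divided by L. donovani EC50. HepG2: MTT assay with 48 h exposure to 10–0.15 μg/mL (1.6-fold dilutions), triplicates, sigmoidal variable-slope fit. Amastigotes: J774A.1 macrophages infected with RS-luciferase promastigotes at 10:1, washed after 24 h, then 96 h compound exposure (3-fold dilutions, 10 μM–1 nM) in MEM/10% HI-FBS at 37 °C, 5% CO₂; luciferase readout.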

[12] = AUC (0 to last) in male ICR-CD1 mouse liver at 40 mg/kg, po administered as single dose and measured upto 72 hrs; assay type: ADME, organism-based; conditions: in vivo
Outline: (§4)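 Oral (intragastric) single dose, formulated in 50% PEG-400:50% sterile water, given to male ICR-CD1 mice (23–28 g), three per time point. Terminal cardiac-puncture blood (heparinized) and liver taken at 0, 0.5, 1, 2, 4, 8, 24, 30, 48, 54 and 72 h. Plasma separated by centrifugation at 4 °C. Samples held at −80 °C before drug quantitation and PK parameter calculation.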

[13] = Cmax in male ICR-CD1 mouse liver at 40 mg/kg, po administered as single dose and measured upto 72 hrs; assay type: ADME, organism-based; conditions: in vivo; outline: as §4
[14] = Tmax in male ICR-CD1 mouse liver at 40 mg/kg, po administered as single dose and measured upto 72 hrs; assay type: ADME, organism-based; conditions: in vivo; outline: as §4
[15] = Apparent elimination half life in male ICR-CD1 mouse liver at 40 mg/kg, po administered as single dose and measured upto 72 hrs; assay type: ADME, organism-based; conditions: in vivo; outline: as §4
[16] = AUC (0 to infinity) in male ICR-CD1 mouse liver at 40 mg/kg, po administered as single dose and measured upto 72 hrs; assay type: ADME, organism-based; conditions: in vivo; outline: as §4
[17] = Extrapolated AUC in male ICR-CD1 mouse liver at 40 mg/kg, po administered as single dose and measured upto 72 hrs; assay type: ADME, organism-based; conditions: in vivo; outline: as §4
[18] = Cmax in male ICR-CD1 mouse plasma at 40 mg/kg, po administered as single dose and measured upto 72 hrs; assay type: ADME, organism-based; conditions: in vivo; outline: as §4
[19] = Tmax in male ICR-CD1 mouse plasma at 40 mg/kg, po administered as single dose and measured upto 72 hrs; assay type: ADME, organism-based; conditions: in vivo; outline: as §4
[20] = Apparent elimination half life in male ICR-CD1 mouse plasma at 40 mg/kg, po administered as single dose and measured upto 72 hrs; assay type: ADME, organism-based; conditions: in vivo; outline: as §4
[21] = AUC (0 to last) in male ICR-CD1 mouse plasma at 40 mg/kg, po administered as single dose and measured upto 72 hrs; assay type: ADME, organism-based; conditions: in vivo; outline: as §4
[22] = AUC (0 to infinity) in male ICR-CD1 mouse plasma at 40 mg/kg, po administered as single dose and measured upto 72 hrs; assay type: ADME, organism-based; conditions: in vivo; outline: as §4
[23] = Extrapolated AUC in male ICR-CD1 mouse plasma at 40 mg/kg, po administered as single dose and measured upto 72 hrs; assay type: ADME, organism-based; conditions: in vivo; outline: as §4
[24] = Mutagenicity in Salmonella typhimurium TA100 assessed as increase in revertant rate upto 10 uM incubated for 96 hrs in presence of S9 fraction by AMES test; assay type: toxicity, subcellular; conditions: salmonella enterica subsp. enterica serovar typhimurium, s9, 96 h
Outline: (§5)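 96-well Ames format: overnight 37 °C cultures of TA98 and TA100 mixed with exposure medium, with or without S9. Compound tested up to 10 μM, plates incubated 96 h at 37 °C and positive wells over background scored visually. Positive controls were 2-aminoanthracene (with S9) and 4-nitroquinoline N-oxide plus 2-nitrofluorene (without S9).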

[25] = Mutagenicity in Salmonella typhimurium TA100 assessed as increase in revertant rate upto 10 uM incubated for 96 hrs in absence of S9 fraction by AMES test; assay type: toxicity; conditions: salmonella enterica subsp. enterica serovar typhimurium, s9, 96 h; outline: as §5
[26] = Mutagenicity in Salmonella typhimurium […] assessed as increase in revertant rate upto 10 uM incubated for 96 hrs in presence of S9 fraction by AMES test; assay type: toxicity, subcellular; conditions: salmonella enterica subsp. enterica serovar typhimurium, s9, 96 h; outline: as §5
[27] = Mutagenicity in Salmonella typhimurium […] assessed as increase in revertant rate upto 10 uM incubated for 96 hrs in absence of S9 fraction by AMES test; assay type: toxicity; conditions: salmonella enterica subsp. enterica serovar typhimurium, s9, 96 h; outline: as §5

Compound CC1=C(C)/C(=C/NC2CCCCCC2)N=C1c1ccc(CC(C)C)[nH]1.Cl has a survival at 0.1 µM (Leishmania mexicana [1]) of 2.3%, a viability at 96 h, 0.1 µM [2] of 74.5% and an EC50 (Leishmania mexicana [3]) of 44.3 nM. The EC50 at 96 h [4] was 1240 nM, the selectivity ratio [5] was 28 and the percent inhibition of parasite growth at 0.1 µM (Leishmania mexicana [6]) was > 96%. The half-life at 1 µM [7] was > 60 min and the half-life at 1 µM [8] was > 60 min.

Work on CCc1ccc(C2=N/C(=C\NC3CCCCCCC3)C(C)=C2C)[nH]1.Cl yielded a survival at 0.1 µM (Leishmania mexicana [1]) of 1.3%, a viability at 96 h, 0.1 µM [2] of 53.6% and an EC50 (Leishmania mexicana [3]) of 31.4 nM. For the same compound, the EC50 at 96 h [4] was 573 nM, the selectivity ratio [5] was 18 and the percent inhibition of parasite growth at 0.1 µM (Leishmania mexicana [6]) was > 96%. The half-life at 1 µM [7] was > 60 min and the half-life at 1 µM [8] was > 60 min.

With CCC1=C(CC)/C(=C/N[C@H]2CC[C@H](C)CC2)N=C1c1ccc[nH]1.Cl the survival at 0.1 µM (Leishmania mexicana [1]) was 17.1%, the viability at 96 h, 0.1 µM [2] was 87.8% and the EC50 (Leishmania mexicana [3]) was 73.3 nM. For the same compound, the EC50 at 96 h [4] was 1420 nM, the selectivity ratio [5] was 19 and the IC50 (HepG2) was 15.9 µM. The half-life at 1 µM [7] was 23.3 min, the Activity (Leishmania mexicana [9]) was “Active” and the Activity (Leishmania mexicana [10]) was “Active”.

CC1=CC(c2ccc[nH]2)=N/C1=C\NC1CCCCCC1 showed a survival at 0.1 µM (Leishmania mexicana [1]) of 26.3%, a viability at 96 h, 0.1 µM [2] of 88.4% and a percent inhibition of parasite growth at 0.1 µM (Leishmania mexicana [6]) of ~75%.

COC1=CC(c2ccc[nH]2)=N/C1=C\NC1CCCCCC1.Cl gave a survival at 0.1 µM (Leishmania mexicana [1]) of 4.84%, a viability at 96 h, 0.1 µM [2] of 99.6% and an EC50 (Leishmania mexicana [3]) of 32.5 nM. For the same compound, the EC50 at 96 h [4] was 550 nM, the selectivity ratio [5] was 17 and the percent inhibition of parasite growth at 0.1 µM (Leishmania mexicana [6]) was > 95%. For the same compound, the EC50 (Leishmania donovani) was 139 nM, the selectivity ratio [11] was 73 and the half-life at 1 µM [7] was 52.1 min.

Work on COC1=CC(c2ccc(Cc3ccc(OC)cc3)[nH]2)=N/C1=C\Nc1ccc(Cl)cc1 yielded a survival at 0.1 µM (Leishmania mexicana [1]) of 93.5%, a viability at 96 h, 0.1 µM [2] of 101% and a percent inhibition of parasite growth at 0.1 µM (Leishmania mexicana [6]) of ~7%.

In the case of CCc1ccc(C2=N/C(=C\NC3CCCCCC3)C(C)=C2C)[nH]1.Cl, the survival at 0.1 µM (Leishmania mexicana [1]) is reported as 3.7%, the viability at 96 h, 0.1 µM [2] is reported as 71.2% and the EC50 (Leishmania mexicana [3]) is reported as 40.9 nM. The EC50 at 96 h [4] was 1140 nM, the selectivity ratio [5] was 28 and the percent inhibition of parasite growth at 0.1 µM (Leishmania mexicana [6]) was > 96%. The IC50 (HepG2) was 2.99 µM, the half-life at 1 µM [7] was > 60 min and the half-life at 1 µM [8] was > 60 min. The Activity (Leishmania mexicana [9]) was “Active”, the Activity (Leishmania mexicana [10]) was “Active” and the AUClast [12] was 22982 ng·h/mL. The Cmax [13] was 3667 ng/mL, the Tmax [14] was 2 h and the “betat1/2(app)” value [15] was > 36 h. For the same compound, the AUC [16] was 23043 ng·h/mL, the “%AUCextra” value [17] was 0.262% and the Cmax [18] was 35 ng/mL. For the same compound, the Tmax [19] was 0 h, the “betat1/2(app)” value [20] was > 72 h and the AUClast [21] was 2421 ng·h/mL. The AUC [22] was 206.25 µg·h/mL, the “%AUCextra” value [23] was 98.8% and the Activity [24] was “Non-Toxic”. The Activity [25] was “Non-Toxic”, the Activity [26] was “Non-Toxic” and the Activity [27] was “Non-Toxic”.

— ChEMBL document CHEMBL5506039, “Discovery and Optimization of Tambjamines as a Novel Class of Antileishmanial Agents” (J Med Chem, 2024)
